# Only some compounds are listed: those with a hit (about 2.7% of all), similar ones and a draw of the others.
# PLK1 PBD inh = Plk1 (human) PBD binding inhibition. Plk1 PBD phosphopeptide binding, fluorescence polarization. P53350. 97,000 compounds, 0.13% hits. inhibition, %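 (tested at about 20 µM)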; in the data active = inhibition above about 34%, passing the limit was not always enough
# Target sequence (P53350 whole entry, looked up): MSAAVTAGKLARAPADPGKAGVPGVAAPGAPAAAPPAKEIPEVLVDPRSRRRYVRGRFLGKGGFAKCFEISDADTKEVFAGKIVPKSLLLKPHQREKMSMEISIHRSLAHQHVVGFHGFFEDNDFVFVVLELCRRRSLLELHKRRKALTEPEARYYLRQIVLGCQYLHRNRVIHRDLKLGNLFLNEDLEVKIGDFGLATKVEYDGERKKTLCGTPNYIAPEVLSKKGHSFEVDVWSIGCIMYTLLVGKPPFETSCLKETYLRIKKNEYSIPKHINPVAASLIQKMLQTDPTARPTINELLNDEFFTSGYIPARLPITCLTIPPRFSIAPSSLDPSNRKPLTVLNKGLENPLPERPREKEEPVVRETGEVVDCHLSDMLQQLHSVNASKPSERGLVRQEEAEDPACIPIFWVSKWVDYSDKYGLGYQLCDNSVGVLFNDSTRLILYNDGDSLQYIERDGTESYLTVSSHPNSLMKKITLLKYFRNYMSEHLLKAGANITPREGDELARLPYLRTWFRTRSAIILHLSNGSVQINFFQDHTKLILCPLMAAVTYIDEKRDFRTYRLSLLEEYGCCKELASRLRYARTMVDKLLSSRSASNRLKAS
# PLAP activator = activators of human placental alkaline phosphatase; purified PLAP enzyme, luminescent substrate read-out; hits give high values; activation fold at 20 µM; 96,000 compounds, 1.2% hits; in the data active = activation fold above about 2
# PTPN22 act = LYP (human) phosphatase activation; Q9Y2R2; recombinant LYP, DiFMUP fluorescence; 0 = plate median, 100 = signal doubled; activation, % at 2 µM; 96,000 compounds, 0.11% hits; AID 697;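 active = activation at 2 µM above a set limit, the mean plus 5 SD, cut at about 37% in these data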
# HIV Rev-RRE inh = HIV Rev-RRE protein-RNA interaction inhibition | P05866 | Rev peptide-RRE RNA binding, FRET | inhibition, % at 8 µM | 97,000 compounds, 0.79% hits | AID 704;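 active = inhibition above the screen-wide mean plus 3 SD, cut at about 35% in these data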;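 note: 0% = median DMSO wells and 100% = median Neomycin B control wells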
#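 System: Cy5-labelled duplex RRE RNA binding fluorescein-labelled HIV Rev peptide; Signal: fluorescein-to-Cy5 FRET, 480 nm excitation; Also added: labelled Rev peptide; Compound: one concentration, 8 µM nominal; Buffer or medium: HEPES pH 7.5 salt buffer with EDTA; Read-out: % inhibition of FRET ratio versus controls; Schedule: 5 min preincubation and 15 min binding, 25 °C.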
# PTPN22 inh 2 = inhibitors of human LYP (PTPN22) phosphatase | inhibition, % at 2 µM | Q9Y2R2 | AID 640 | recombinant LYP catalytic domain, DiFMUP fluorescence | 96,000 compounds, 0.21% hits;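 active = inhibition at 2 µM at or above a set limit, the screen mean plus 3 SD, cut at about 24% in these data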;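 note: 0% = DMSO with enzyme and 100% = enzyme fully blocked by orthovanadate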
# PLK1 inh = PLK1 (human) kinase inhibition | P53350 | recombinant PLK1 kinase, TR-FRET peptide phosphorylation | inhibition, % at 10 µM | 97,000 compounds, 0.53% hits;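 active = inhibition of 50% or more in the single-concentration screen; inactive = inhibition below 50%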;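 note: 0% = DMSO max control and 100% = H-89 dihydrochloride min control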
# The depositor's hits bear a star; . = no result shown; [ ] = another dose, or the depositor's remark.
SMILES,PLK1 PBD inh,PLAP activator,PTPN22 act,HIV Rev-RRE inh,PTPN22 inh 2,PLK1 inh
Cc1[nH]nc2ncc(C(=O)c3ccccc3O)cc12,-20.5,2.1*,-3.6,3.7,1.9,39.7
Cc1oc(-c2ccccc2)nc1C(=O)Nc1nccs1,5.4,2*,-4.0,7.1,3.4,-8.6
S=c1[nH]nc(-c2cccnc2)n1Cc1ccccc1,-5.5,0.9,-2.4,4.5,0.2,-6.9
c1ccc(-c2cn3nc4c(nc3n2)CCCC4)cc1,-3.6,1.2,2.5,47.5*,-0.3,12.6
Cc1cccc(C(=O)NNC2=C(C(=O)C(F)(F)F)CCC2)c1O,-15.4,2.3*,-12.4,4.0,14.4,-5.0
O=C(Nc1ccc2nc(-c3ccccn3)[nH]c2c1)C1CCCCC1,28.1,2.3*,-12.4,3.8,14.9,1.8
CCCC(=O)c1ccc2c(c1)OCCO2,-11.6,1,13.7,3.0,-11.5,2.0
COCCCNc1ncnc2c1[nH]c1ccccc12,-3.7,1,-31.3,3.6,33.6*,-15.8
CCN(CC)CCNC(=O)CCn1c(=S)[nH]c2cc3c(cc2c1=O)OCO3,-18.7,1.3,-14.2,5.1,11.8,-17.1
CC(=O)c1c(C)[nH]c(C(=O)NCc2ccccn2)c1C,-19.6,0.9,-6.0,7.5,5.6,-19.9
Cc1ccc(-c2nc(CS(=O)CC(=O)NCCN3CCOCC3)c(C)o2)cc1 (stereo not given),-16.4,1.5,.,-0.1,.,59.1*
Cc1nnc(SC(C)C(=O)NCC2CCCO2)n1-c1ccccc1 (stereo not given),-12.6,1,-6.5,0.7,6.2,-6.7
CSc1nc2ccc(S(=O)(=O)N(C)C)cc2s1,-12.0,0.9,-4.4,6.6,5.3,-2.8
COc1ccc(-c2[nH]ncc2-c2cnc(C)s2)c(O)c1,-10.4,2.9*,-2.0,0.2,-0.7,-13.2
C=C(C)CNC(=S)NNC(=O)c1ccco1,-10.2,2*,5.5,5.5,-9.7,1.1
O=C(NCc1ccccc1)c1cc(-c2cccs2)on1,8.8,1.2,1.7,4.9,-4.3,-4.4
Cc1ccnc(N/C=C(\C#N)c2nc(-c3cccc(Br)c3)cs2)c1,-171.2,0.9,-15.5,136.0*[fluorescence artefact?],19.8,-14.8
COc1ccc(/C=C/c2nc3sc4c(c3c(=O)o2)CCC4)cc1,11.3,.,-7.9,2.4,10.3,-15.3
Cn1c(=O)c(C(=O)Nc2cccnc2)c(O)c2ccccc21,17.4,.,-11.4,6.2,6.2,-10.6
O=C(Cn1c(C(F)(F)F)nc2ccccc21)Oc1cccc(C(F)(F)F)c1,14.8,1.1,4.9,23.0,0.6,-7.9
COc1ccc(S(=O)(=O)Cc2ccc(C(=O)N3CCN(c4ccccn4)CC3)o2)cc1,-15.0,1.2,.,3.8,.,65.8*
CCCn1c(SCC(=O)Nc2ccccc2C(=O)OC)nc2c1c(=O)n(C)c(=O)n2C,24.9,0.9,-1.6,2.0,5.4,-0.9
CCOc1ccc(C2C(C(=O)C3CC3)N3C=C(C#N)C=CC3C2(C#N)C#N)cc1 (stereo not given),-8.9,1.1,0.9,47.9*,2.0,-3.6
CCOC(=O)c1c(NC(=O)CSc2n[nH]c(N)n2)sc(CC)c1C,.,2.2*,.,.,.,.
Cn1c(=O)cc(SCC(=O)NCCN2CCN(c3ccccc3F)CC2)c2cc(Cl)ccc21,-27.2,1.4,-32.8,5.5,33.2*,-5.2
SMILES,PLK1 PBD inh,PLAP activator,PTPN22 act,HIV Rev-RRE inh,PTPN22 inh 2,PLK1 inh
Cc1cccc(-c2cc(C(=O)NCCCn3ccnc3)c3ccccc3n2)c1,-0.7,1.4,-0.4,3.1,5.6,-8.2
Cc1oc(-c2ccc(Cl)cc2)nc1CS(=O)CC(=O)NCCN1CCCC1 (stereo not given),-2.1,1.5,.,-1.7,.,59.6*
O=C(C1CCCO1)N1CCN(Cc2c(O)ccc3ccccc23)CC1 (stereo not given),-13.9,2.4*,-1.3,7.3,4.0,-8.6
O=C1/C(=C/c2ccccc2)Nc2ccccc21,-138.8,0.6,2.6,128.9*[fluorescence artefact?],2.2,-43.1
C=CCOc1ccc(NC(=O)C(=O)NCCCn2ccnc2)cc1,-33.3,1.1,-3.4,2.5,5.4,-5.4
Cc1ccc(NC(=O)CSc2nnc(C)n2-c2ccccc2)cc1,15.0,.,1.6,-0.6,-2.7,-14.1
COc1ccc(CCNC(=O)COc2nsnc2N2CCOCC2)cc1OC,-6.5,1,-2.5,1.3,3.7,-6.9
Cc1nn(CCc2n[nH]c(=S)n2-c2cccc(Cl)c2)c(C)c1[N+](=O)[O-],14.4,2.2*,0.6,-0.9,0.0,-8.9
Cc1onc(-c2ccccc2)c1C(=O)Nc1nc2c(s1)C(=O)CC(C)(C)C2,7.1,1.1,-10.7,1.6,13.3,-14.2
CCC(c1nnnn1CCOC)N(Cc1cc2c(C)cc(C)cc2[nH]c1=O)CC1CCCO1 (stereo not given),2.3,1.2,-3.9,2.4,7.8,-6.3
COc1ccc(-n2c(N)c(C(=O)NCc3ccco3)c3nc4ccccc4nc32)cc1,1.4,1.2,-3.7,6.6,6.9,-5.4
COCCNC(=O)c1cn(C)c2ccc(S(=O)(=O)N(C)C3CCCCC3)cc2c1=O,-9.8,1.6,.,9.0,.,62.1*
COc1ccc(Oc2cn[nH]c2-c2ccc(O)cc2O)cc1,20.3,2.2*,0.8,3.5,-1.4,12.9
C=CCn1c(Cc2nc3ccc(Cl)cc3[nH]2)n[nH]c1=S,26.6,2.4*,-7.1,4.7,6.1,25.2
Cc1ccccc1S(=O)(=O)Cc1ccc(C(=O)NCCN2CCN(Cc3ccccc3)CC2)o1,.,1.7,.,.,.,.
COc1ccccc1NS(=O)(=O)c1cccc(C(=O)N/N=C(\C)c2ccc(-n3ccnc3)cc2)c1,-26.9,2*,3.0,7.5,-5.6,-4.4
Cc1oc(-c2ccc(Cl)cc2)nc1CS(=O)CC(=O)NCCCN(C)C1CCCCC1 (stereo not given),4.5,1.5,-3.2,3.9,6.7,4.5
O=C(O)C(=O)/C(=C\c1cccc2ccccc12)c1ccc2ccccc2n1,-14.5,1,-4.8,88.5*[fluorescence artefact?],7.2,-2.6
CCN(CCCNC(=O)C1CCN(S(=O)(=O)N2CCC3(CC2)OCCO3)CC1)c1ccccc1,-26.9,1.2,-7.6,0.7,6.1,-11.4
CCN(CC)c1ccc2cc(-c3nc4ccccc4[nH]3)c(=O)oc2c1,-111.8,0.9,-6.0,134.6*[fluorescence artefact?],3.6,-311.0
Clc1ccc(OCCCc2nc(-c3ccncc3)no2)c(Cl)c1,-13.7,0.9,-5.4,13.5,8.5,9.5
COc1cc(/C=N\NC(=O)Cn2nnc3ccccc32)cc(OC)c1OC,3.9,1.1,7.3,-0.9,-1.7,-6.3
COc1ccc(/C=C/C(=O)c2c(O)cc(C)oc2=O)c(OC)c1,2.1,1,-5.9,89.5*[fluorescence artefact?],8.2,-26.5
CCOCCCNC(=O)c1cn(C)c2ccc(S(=O)(=O)N(C)C3CCCCC3)cc2c1=O,-14.7,1.7,-4.3,6.2,2.1,-1.5
CCCCNC(=O)CS(=O)Cc1nc(-c2cccc(Cl)c2)oc1C (stereo not given),-0.9,1.5,.,6.8,.,64.6*

# Screening results from PubChem BioAssay.
